Assay outcomes: PubChem BioAssay, several laboratories
Rows were chosen to be rich in hits. Some 2.3% of all compounds tested hit in one or more screens of this group.
T cruzi repl: blocks replication of Trypanosoma cruzi. T. cruzi beta-gal in NIH3T3, luminescence, 90 h. inhibition, % (no concentration beside the values). actives 1.4% (n = 300,000). AID 1885;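 active means mean inhibition across valid replicates above about 55%, limit read from the data; inconclusive means mean below that limit but half or more replicates reach it; inactive means mean below it, under half of replicates reach it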;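 further: signal also drops with host cell toxicity which is not excluded here; 0% = plate median of DMSO wells and 100% = zero luminescence signal; higher percent means less beta-gal luminescence so fewer parasites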
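System: Mouse NIH/3T3 fibroblasts infected with β-gal-expressing T. cruzi Tulahuen C4 | Quantity: NIH/3T3 cells, 5,000 per well | Reagent: 5000 reporter trypomastigotes per well | Dosing: Compound pinned at 50 nL/well, DMSO | Schedule: 3 h host attachment, then at least 90 h co-culture | Detection: GalScreen luminescence, 60 min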
KLF5 inhibitor: inhibitors of KLF5 expression; DLD-1 KLF5 promoter-luciferase reporter, luminescence; inhibition, % at 5 µM; actives 0.23% (n = 290,000);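 active means inhibition above a per-plate limit of that plate's mean compound inhibition plus 3 SD, cut at about 60% in these data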;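 further: 0% = DMSO wells and 100% = LY294002 at 200 µM; higher means less KLF5 promoter-driven luciferase light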
A1 inh: inhibitors of the anti-apoptotic protein A1, read as caspase activation; MEF A1-2A-BIM cells, Caspase-Glo 3/7 luminescence, 3 h; percent of clofoctol response, vehicle zero; actives 0.066% (n = 330,000); caspase activation, % (concentration not given with the values); AID 2462;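 active means over half of replicate activation scores above 10%, or exactly half above 10 with the replicate mean above 10; inconclusive means replicate mean below 10 yet half the replicates above 10; inactive means over half of replicates below 10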
HIF act: HIF pathway transcriptional activation | U2OS HRE-luciferase reporter, luminescence; normalized: DMSO 0%, desferrioxamine 100% | activation, % at 7.5 µM (by protocol) | actives 0.32% (n = 300,000) | AID 1910;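 active means mean activation of at least 10% of the iron chelator positive control signal, with at least half of replicates also reaching 10%; inconclusive means mean and replicate majority disagree about reaching 10%; inactive means mean and most replicates under 10%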
Beta cell apopt: blocks beta cell apoptosis | protection from apoptosis, % (no concentration beside the values) | actives 0.8% (n = 300,000) | AID 435005 | INS-1E cytokine-induced death, ATP luminescence, 48 h; percent of positive-control rescue, neutral wells zero;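 active means Every replicate reaches about 75%, or at least half do and their mean reaches it too, limit read from the data; inconclusive means At least half of replicates reach the limit but their mean does not; inactive means Under half of replicates reach the limit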;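 further: 0% = cytokine-treated negative control wells and 100% = positive control rescue; higher means more ATP so stronger rescue from cytokine killing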
Numbers without * were called inactive; ? = inconclusive; . = no result given.

SMILES | T cruzi repl | KLF5 inhibitor | A1 inh | HIF act | Beta cell apopt
C=C(C)C(=O)OCC(O)COc1ccc(C(C)(C)c2ccc(OCC(O)COC(=O)C(=C)C)cc2)cc1 (centres undefined) | -17.3 | . | -0.4 | -0.8 | 104.4*
CC(C)(C)NS(=O)(=O)c1ccc(NC(=O)c2cc(-c3ccccc3)nc3ccccc23)cc1 | 58.7* | -7.4 | -0.3 | -0.3 | 16.3
O=C(NCc1ccccc1)C1=C[C@H](c2csc3ccccc23)C[C@H](OCCCCO)O1 | 26.7 | -10.5 | 0.6 | -0.2 | 74.8*
Cc1cccc(N2N=C(C(=O)N3Cc4ccccc4CC3C(N)=O)CCC2=O)c1 (centres undefined) | . | . | 1.5 | . | -3.6
COc1cc(C(CCN2CCCC2)c2c(OC)cc(OC)c3c(-c4ccccc4)cc(=O)oc23)cc(OC)c1OC (centres undefined) | 57.6* | . | -0.2 | -0.2 | -1.4
CN(C)CCC1Sc2ccccc2Oc2ccccc21 (centres undefined) | 26.0 | -24.7 | 1.7 | -3.2 | -14.9
NC(=O)N/N=C/c1ccc([N+](=O)[O-])o1 | . | . | ? | . | -5.0
CC1=NC(C#N)=C(C#N)NC(C)(C)C1 | -1.9 | 0.7 | -0.6 | 28.4* | -13.2
COc1cc(-c2nc(-c3ccccc3)c(-c3cccs3)[nH]2)cc(OC)c1OC | 61.9* | -25.2 | 0.6 | -0.5 | 40.7
CCC(CO)Oc1cc(NCc2ccccc2)c2ncn(C(C)C)c2c1 (centres undefined) | . | . | -0.7 | . | -10.7
Cc1ccc(NC(=S)NC(=O)C2CCC2)cc1C | -0.5 | -107.5 | -1.6 | 3.1 | -3.5
Cc1ccccc1Nc1cc(C)c2c(O)cccc2n1 | 18.6 | -11.5 | -0.6 | 3.0 | 27.0
Nc1cc(=O)[nH]c(SCC(=O)Nc2ccc(N3CCCCC3)cc2)n1 | . | . | -0.1 | . | 3.8
CCCn1c2c(c(O)c(C(=O)NC)c1=O)CCCC2 | -1.5 | -13.4 | 0.1 | 0.1 | 0.8
O=C(Nc1ccc(C(=O)NC2CCCCC2)cc1)c1cccnc1 | -13.0 | 3.6 | 0.3 | -0.3 | 99.9*
COc1ccc(OC)c(C(c2c(O)nc(SC)[nH]c2=O)c2c(O)nc(SC)[nH]c2=O)c1 | -4.7 | -22.5 | 0.8 | 0.0 | 0.8
CCCC12C(=O)C(C)(C(c3ccccc3)=C1c1ccccc1)C1C(=O)N(c3ccc(C)cc3)C(=O)C12 (centres undefined) | 46.2 | -15.3 | 1.1 | -0.1 | 105.0*
Nc1c(Cl)ncnc1N/N=C/c1ccccn1 | . | -28.6 | -2.8 | . | 118.6*
O=C(COC(=O)c1ccc(O)cc1O)Nc1ncc(Cl)cc1Cl | -4.9 | . | -0.3 | 0.1 | 0.9
NC(=O)C1CCN(C2=C(Cl)C(=O)c3ccccc3C2=O)CC1 | 59.0* | -18.3 | -0.1 | 0.5 | 14.8
Cc1ccc(NC(=O)c2cc(N3C(=O)C=CC3=O)ccc2N2CCOCC2)cc1Cl | 55.2* | 1.1 | 15.2* | -1.4 | -4.6
Cc1ccc(S(=O)(=O)NCc2ccncc2)cc1C | -79.4 | -18.2 | -1.4 | -5.6 | 89.5*
CCC(CO)Oc1cc(NCc2ccc(C(C)(C)C)cc2)c2ncn(C(C)C)c2c1 (centres undefined) | . | . | -0.8 | . | 136.8*
CCOc1ccc(CN(C)CC(=O)Nc2cccc(S(=O)(=O)N(C)c3ccccc3)c2)cc1 | 72.8* | -14.5 | 0.3 | -0.4 | -1.0
CC(C)[C@H](N)c1cn([C@@H](CC(N)=O)C(=O)N2CCNCC2)nn1 | . | . | 1.0 | . | 6.6
SMILES | T cruzi repl | KLF5 inhibitor | A1 inh | HIF act | Beta cell apopt
COc1cc(OC)cc(C(=O)Nc2cccc(C(C)=O)c2)c1 | -6.5 | -65.4 | 0.1 | 1.0 | 1.5
CC(=O)Nc1ccc(NC(=O)CS(=O)(=O)c2cn(CC(=O)N3CCC(C)CC3)c3ccccc23)cc1 | -3.3 | -29.0 | -1.4 | 0.0 | 6.3
CSCCC(NC(=O)c1ccccc1Br)C(=O)N1CCCCCCC1 (centres undefined) | 2.4 | . | -0.5 | 0.1 | -3.6
COC(=O)c1cc(Nc2cc(C)c3c(O)cccc3n2)cc(C(=O)OC)c1 | 15.2 | -26.2 | 0.4 | 1.5 | 5.8
O=C(N/N=C/c1cc(Br)c(Br)s1)c1ccncc1 | 39.1 | -22.4 | 1.2 | 0.8 | 85.0*
CN(C)CCCN(C(=O)c1cc2ccccc2oc1=O)c1nc2ccc(F)cc2s1 | 43.8 | -10.4 | 0.3 | 1.1 | -5.0
O=C(CCCCN1CCCCC1)c1ccc2c(c1)Cc1ccccc1-2 | 71.4* | -17.3 | -0.3 | -0.4 | 44.2
Cc1cc(C)c(C#N)c(SCC(=O)C(C)(C)C)n1 | 71.8* | 14.1 | -0.8 | . | .
COc1ccc(N/N=C(/N=Nc2nc(C)cc(=O)[nH]2)c2ccccc2)cc1 | 44.5 | -71.0 | 0.0 | 142.8* | 91.0*
Cc1ccc(OCCn2cnc3cc([N+](=O)[O-])ccc3c2=O)cc1 | 71.7* | 2.2 | 0.5 | -0.1 | -1.5
CN(C)c1oc(-c2ccc(OCc3ccc(Cl)cc3)cc2)nc1C#N | 62.6* | -1.9 | -0.1 | 0.4 | 1.5
Cc1cccc(C)c1NC(=O)CN(C)C(=O)C1=COCCO1 | . | . | 0.8 | . | 3.4
COc1ccc(NC(=O)c2c(NC(=O)CNCc3ccco3)sc3c2CCC3)cc1 | 20.8 | -14.0 | 0.1 | -0.2 | 14.9
Cc1ccccc1-n1ncc2c1CC(C)(C)CC2NC(=O)CCN1CCCCC1=O (centres undefined) | 6.4 | -22.3 | -0.4 | 1.0 | 3.1
CCN1CCN(C(=O)NCc2ccccc2)CC1 | -4.1 | 13.0 | 0.5 | 0.0 | -2.6
O=C(c1cc(-c2ccccc2Cl)nc2ccc(Br)cc12)N1CCN(c2ccccn2)CC1 | 37.1 | 9.8 | -1.7 | -0.3 | 106.0*
COC(=O)c1ccc(NC(=O)c2cccnc2)cc1 | 3.8 | -19.8 | 0.1 | -0.9 | 109.6*
CN1CCN(C(c2ccccn2)c2cc(Cl)c3cccnc3c2O)CC1 (centres undefined) | ? | 7.6 | 1.0 | 6.8 | 15.2
COCCN(C(=O)COC(=O)c1ccc(Cl)nc1)c1c(N)n(Cc2ccccc2)c(=O)[nH]c1=O | -5.8 | . | -0.3 | 0.1 | -5.2
CCC1CCc2sc(C(=O)NCc3ccccn3)cc2C1 (centres undefined) | 24.0 | -50.5 | 0.4 | 21.9* | -0.4
COc1ccc2c(c1)c(C(=O)CN1CCc3ccccc3C1)c(C)n2C | ? | -16.3 | 1.1 | 44.1* | -1.7
Cc1cc(C)n(C(=O)c2ccc([N+](=O)[O-])cc2Cl)n1 | -4.5 | -21.8 | ? | -0.2 | -0.2
Cc1cc(Cl)c(OCCOCCN2CCN(C)CC2)c(Br)c1 | 58.7* | 2.8 | 0.5 | 0.2 | 0.1
